Source: ChEMBL document CHEMBL1208782, “Synthesis and pharmacological validation of a novel series of non-steroidal FXR agonists” (Bioorg Med Chem Lett, 2010)

Experiments:
Bile acid receptor [1] = biological target: T1, Bile acid receptor (Homo sapiens, UniProt Q96RI1); assay: Agonist activity at human full length FXR transfected in HEK293 cells coexpressing pTRexDest/pGL2promotor assessed as luciferase activity by direct reporter cellular assay; assay type: functional, cell-based; settings: read-out: EC50
T1 sequence (Q96RI1 whole entry): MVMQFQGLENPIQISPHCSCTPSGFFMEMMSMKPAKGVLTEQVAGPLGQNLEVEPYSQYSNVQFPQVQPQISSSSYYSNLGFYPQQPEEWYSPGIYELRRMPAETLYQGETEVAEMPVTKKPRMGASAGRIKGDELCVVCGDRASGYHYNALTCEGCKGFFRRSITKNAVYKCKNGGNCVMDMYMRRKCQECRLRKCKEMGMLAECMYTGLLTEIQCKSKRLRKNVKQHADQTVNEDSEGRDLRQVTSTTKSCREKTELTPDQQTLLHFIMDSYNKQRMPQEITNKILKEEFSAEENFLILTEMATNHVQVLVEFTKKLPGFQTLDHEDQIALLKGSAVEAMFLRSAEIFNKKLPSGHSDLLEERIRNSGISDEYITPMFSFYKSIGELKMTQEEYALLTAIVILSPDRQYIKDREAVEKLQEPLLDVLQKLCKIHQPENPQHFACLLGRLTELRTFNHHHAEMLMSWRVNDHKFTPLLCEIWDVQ

[2] = biological target: T2, Bile acid receptor (Homo sapiens) (UniProt Q96RI1); assay: Agonist activity at human full length FXR transfected in HEK293 cells coexpressing pTRexDest/pGL2promotor assessed as luciferase activity by direct reporter cellular assay relative to GW-4064; assay type: functional, cell-based
T2 sequence (whole entry): T1 sequence (Q96RI1 whole entry)

[3] = biological target: T2, Bile acid receptor (Homo sapiens); assay: Agonist activity at human […] FXR LBD expressed in HEK293 cells coexpressing GAL4-DNA bindig domain and pFRluc by mammalian one-hybrid assay relative to GW-4064; assay type: functional, cell-based
[4] = biological target: T2, Bile acid receptor (Homo sapiens); assay: Agonist activity at human GST-fused FXR LBD assessed as cofactor peptide interaction with receptor ligand binding domain by FRET assay relative to GW-4064
Bile acid receptor [5] = biological target: T1, Bile acid receptor; assay: Agonist activity at human GST-fused FXR LBD assessed as cofactor peptide interaction with receptor ligand binding domain by FRET assay
Bile acid receptor [6] = biological target: T1, Bile acid receptor; assay: Agonist activity at human […] FXR LBD expressed in HEK293 cells coexpressing GAL4-DNA bindig domain and pFRluc by mammalian one-hybrid assay; assay type: functional, cell-based; settings: read-out: EC50
Liver [7] = assay: Drug level in db/db mouse liver measured metabolites as taurine amide at 1 mg/kg, iv after 240 mins; assay type: ADME, organism-based; design: dose 1 mg/kg, route intravenous; settings: in vivo, 4 h
Procedure, shortened: (§1)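 Mice got a single dose, 5 mg/kg po or 1 mg/kg iv. Liver and bile were sampled 240 min after dosing. Parent carboxylic acid, its acyl-glucuronide and its taurine amide were quantified separately, in ng/mL. Glucuronide identity was confirmed by glucuronidase digestion of bile or bile extracts, which regenerated the parent.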

[8] = Plasma concentration in db/db mouse at 1 mg/kg, iv after 5 mins; assay type: ADME, organism-based; design: dose 1 mg/kg, route intravenous; settings: read-out: Drug uptake
Procedure, shortened: (§2)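 Single dose to mice, 5 mg/kg po or 1 mg/kg iv. Plasma was sampled at 5, 10, 30, 90 and 240 min. Only parent compound was measured, in ng/mL.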

[9] = Clearance in db/db mouse at 1 mg/kg, iv; assay type: ADME, organism-based; design: dose 1 mg/kg, route intravenous; settings: in vivo
Procedure, shortened: (§3)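 Mice received a single dose of 5 mg/kg po or 1 mg/kg iv. Plasma was sampled at 5, 10, 30, 90 and 240 min and the parent compound alone was measured (ng/mL). Clearance (mL/h/kg), Vd (mL/kg) and oral bioavailability were derived from these plasma profiles.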

[10] = Drug level in db/db mouse bile measured metabolites as taurine amide at 1 mg/kg, iv after 240 mins; assay type: ADME, organism-based; design: dose 1 mg/kg, route intravenous; settings: in vivo, 4 h; procedure, shortened: as §1
[11] = Drug level in db/db mouse bile measured metabolites as taurine amide at 5 mg/kg, po after 240 mins; assay type: ADME, organism-based; design: dose 5 mg/kg, route oral; settings: in vivo, 4 h; procedure, shortened: as §1
[12] = Drug level in db/db mouse bile measured metabolites as glucuronide at 5 mg/kg, po after 240 mins; assay type: ADME, organism-based; design: dose 5 mg/kg, route oral; settings: in vivo, 4 h
[13] = Drug level in db/db mouse bile measured metabolites as carboxylic acid at 5 mg/kg, po after 240 mins; assay type: ADME, organism-based; design: dose 5 mg/kg, route oral; settings: in vivo, 4 h
[14] = Clearance in db/db mouse at 5 mg/kg, po; assay type: ADME, organism-based; design: dose 5 mg/kg, route oral; settings: in vivo; procedure, shortened: as §3
Liver [15] = assay: Drug level in db/db mouse liver measured metabolites as carboxylic acid at 1 mg/kg, iv after 240 mins; assay type: ADME, organism-based; design: dose 1 mg/kg, route intravenous; settings: in vivo, 4 h; procedure, shortened: as §1
[16] = Plasma concentration in db/db mouse at 5 mg/kg, po after 90 mins; assay type: ADME, organism-based; design: dose 5 mg/kg, route oral; settings: read-out: Drug uptake; procedure, shortened: as §2
Mus musculus = assay: Volume of distribution in db/db mouse at 1 mg/kg, iv; assay type: ADME, organism-based; design: dose 1 mg/kg, route intravenous; settings: in vivo
Procedure, shortened: (§4)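 Derived from the single-dose mouse plasma time courses of parent compound, 5-240 min. Dosing was 5 mg/kg po or 1 mg/kg iv. Volume of distribution is in mL/kg, clearance in mL/h/kg, and oral bioavailability in %.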

Liver [17] = assay: Drug level in db/db mouse liver measured metabolites as carboxylic acid at 5 mg/kg, po after 240 mins; assay type: ADME, organism-based; design: dose 5 mg/kg, route oral; settings: in vivo, 4 h; procedure, shortened: as §1
[18] = Plasma concentration in db/db mouse at 5 mg/kg, po after 10 mins; assay type: ADME, organism-based; design: dose 5 mg/kg, route oral; settings: read-out: Drug uptake; procedure, shortened: as §2
[19] = Plasma concentration in db/db mouse at 1 mg/kg, iv after 90 mins; assay type: ADME, organism-based; design: dose 1 mg/kg, route intravenous; settings: read-out: Drug uptake; procedure, shortened: as §2
[20] = Drug level in db/db mouse bile measured metabolites as glucuronide at 1 mg/kg, iv after 240 mins; assay type: ADME, organism-based; design: dose 1 mg/kg, route intravenous; settings: in vivo, 4 h
[21] = Plasma concentration in db/db mouse at 5 mg/kg, po after 5 mins; assay type: ADME, organism-based; design: dose 5 mg/kg, route oral; settings: read-out: Drug uptake; procedure, shortened: as §2
Liver [22] = assay: Drug level in db/db mouse liver measured metabolites as glucuronide at 5 mg/kg, po after 240 mins; assay type: ADME, organism-based; design: dose 5 mg/kg, route oral; settings: in vivo, 4 h; procedure, shortened: as §1
[23] = Plasma concentration in db/db mouse at 1 mg/kg, iv after 240 mins; assay type: ADME, organism-based; design: dose 1 mg/kg, route intravenous; settings: read-out: Drug uptake; procedure, shortened: as §2
[24] = Plasma concentration in db/db mouse at 1 mg/kg, iv after 10 mins; assay type: ADME, organism-based; design: dose 1 mg/kg, route intravenous; settings: read-out: Drug uptake; procedure, shortened: as §2
[25] = Drug level in db/db mouse bile measured metabolites as carboxylic acid at 1 mg/kg, iv after 240 mins; assay type: ADME, organism-based; design: dose 1 mg/kg, route intravenous; settings: in vivo, 4 h
[26] = Plasma concentration in db/db mouse at 1 mg/kg, iv after 30 mins; assay type: ADME, organism-based; design: dose 1 mg/kg, route intravenous; settings: read-out: Drug uptake; procedure, shortened: as §2
Liver [27] = assay: Drug level in db/db mouse liver measured metabolites as glucuronide at 1 mg/kg, iv after 240 mins; assay type: ADME, organism-based; design: dose 1 mg/kg, route intravenous; settings: in vivo, 4 h; procedure, shortened: as §1
[28] = Oral bioavailability in db/db mouse at 5 mg/kg, po; assay type: ADME, organism-based; settings: in vivo; procedure, shortened: as §4
[29] = Plasma concentration in db/db mouse at 5 mg/kg, po after 30 mins; assay type: ADME, organism-based; design: dose 5 mg/kg, route oral; settings: read-out: Drug uptake; procedure, shortened: as §2
Liver [30] = assay: Drug level in db/db mouse liver measured metabolites as taurine amide at 5 mg/kg, po after 240 mins; assay type: ADME, organism-based; design: dose 5 mg/kg, route oral; settings: in vivo, 4 h; procedure, shortened: as §1

Compound `CC(C)c1onc(-c2c(Cl)cccc2Cl)c1COc1cnc(N(C)Cc2ccc(C(=O)O)cc2)c(Cl)c1` has an EC50 (Bile acid receptor [1]) of 120 nM, an Efficacy [2] of 51% and an Efficacy [3] of 70%. The Efficacy [4] was 103%, the EC50 (Bile acid receptor [5]) was 242 nM and the EC50 (Bile acid receptor [6]) was 107 nM.

With `CC(C)c1onc(-c2c(Cl)cccc2Cl)c1COc1ccc(N(C)Cc2ccc(OCC(=O)O)cc2)c(C(F)(F)F)n1` the EC50 (Bile acid receptor [1]) was 19 nM, the Efficacy [2] was 59% and the Efficacy [3] was 69%. The Efficacy [4] was 90%, the EC50 (Bile acid receptor [5]) was 35 nM and the EC50 (Bile acid receptor [6]) was 214 nM.

`CC(C)c1onc(-c2c(Cl)cccc2Cl)c1COc1ccc(N(C)C(=O)c2cccc(C(=O)O)c2)c(C(F)(F)F)n1` gave an EC50 (Bile acid receptor [1]) of 537 nM, an Efficacy [2] of 55% and an Efficacy [3] of 35%. The Efficacy [4] was 110%, the EC50 (Bile acid receptor [5]) was 433 nM and the EC50 (Bile acid receptor [6]) was 571 nM.

With `CC(Nc1ccc(C(=O)O)cc1)c1ccc(OCc2c(-c3c(Cl)cccc3Cl)noc2C2CC2)nc1C(F)(F)F` (stereo unspecified) the EC50 (Bile acid receptor [1]) was 202 nM, the Efficacy [2] was 49% and the Efficacy [3] was 59%. The Efficacy [4] was 99%, the EC50 (Bile acid receptor [5]) was 101 nM and the EC50 (Bile acid receptor [6]) was 333 nM.

For `CN(Cc1ccc(C(=O)NCCS(=O)(=O)O)cc1)c1ccc(OCc2c(-c3c(Cl)cccc3Cl)noc2C2CC2)nc1C(F)(F)F`, the Drug uptake (Liver [7]) was 350 ng/mL, the concentration at 5 min [8] was 72 ng/mL and the EC50 (Bile acid receptor [1]) was 925 nM. It also gave a clearance [9] of 190 mL/min/kg, a Drug uptake [10] of 24151 ng/mL and an Efficacy [2] of 49%. It also gave a Drug uptake [11] of 32442 ng/mL, a Drug uptake [12] of 1055 ng/mL and a Drug uptake [13] of 32 ng/mL. For the same compound, the CL/F [14] was 3280 mL/min/kg, the Drug uptake (Liver [15]) was 8 ng/mL and the concentration at 1.5 h [16] was 12 ng/mL. It also gave a Vd (Mus musculus) of 31.7 L/kg, an Efficacy [3] of 57% and a Drug uptake (Liver [17]) of 6 ng/mL. It also gave a concentration at 10 min [18] of 3 ng/mL, a concentration at 1.5 h [19] of 19 ng/mL and a Drug uptake [20] of 169 ng/mL. It also gave a concentration at 5 min [21] of 1 ng/mL, a Drug uptake (Liver [22]) of 30 ng/mL and an Efficacy [4] of 105%. For the same compound, the concentration at 4 h [23] was 8 ng/mL, the concentration at 10 min [24] was 59 ng/mL and the Drug uptake [25] was 12 ng/mL. For the same compound, the concentration at 0.5 h [26] was 3 ng/mL, the EC50 (Bile acid receptor [5]) was 14 nM and the Drug uptake (Liver [27]) was 7 ng/mL. For the same compound, the EC50 (Bile acid receptor [6]) was 1420 nM, the bioavailability [28] was 5.8% and the concentration at 0.5 h [29] was 6 ng/mL. For the same compound, the Drug uptake (Liver [30]) was 262 ng/mL.

`CC(C)c1onc(-c2c(Cl)cccc2Cl)c1COc1ccc(N(C)Cc2cccc(C(=O)O)c2)c(C(F)(F)F)n1` gave an EC50 (Bile acid receptor [1]) of 6 nM, an Efficacy [2] of 58% and an Efficacy [3] of 89%. It also gave an Efficacy [4] of 102%, an EC50 (Bile acid receptor [5]) of 12 nM and an EC50 (Bile acid receptor [6]) of 80 nM.
